Broadly, the ED50 is the midpoint of the dose-response relation. High values mean a need for a large dose, low ones an effect at a small dose. The term IC50 denotes the concentration needed to halve the response being measured. As a reminder, the Ki is the equilibrium dissociation constant of an inhibitor or competing ligand from its target. A lower Ki goes with higher affinity.

Assay [1] is filed under the species Cavia porcellus. The assay is described as follows: Inhibition of antigen-induced bronchoconstriction in guinea pigs (95% confidence). It counts as functional. Summed up:
(§1)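 Male Hartley guinea pigs were passively sensitised with iv rabbit anti-ovalbumin antiserum and challenged with ovalbumin 30 µg/kg iv 20–28 h later. Animals were under α-chloralose anaesthesia, ventilated, and paralysed with gallamine. Overflow volume was measured by Konzett–Rössler and expressed as a percentage of the maximum. Compound was given iv 2 min before challenge. ED50 came from the dose–inhibition curve with 95% confidence limits.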

Assay [2] is filed under the species Cavia porcellus. Put plainly: Inhibition of histamine-induced bronchoconstriction in guinea pigs (95% confidence). It is filed as functional. Summed up: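 Guinea pigs received intraduodenal compound, and bronchoconstriction was induced with histamine dihydrochloride 2 µg/kg iv. Pulmonary inflation pressure was recorded in ventilated, gallamine-paralysed animals. ED50 was taken from the dose–inhibition curve using at least three doses, with 95% confidence limits.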

Assay [3] concerns Cavia porcellus. The assay is described as follows: Inhibition of antigen-induced bronchoconstriction in guinea pigs at 0.03 mg/kg intravenous dose. It is filed as functional. Summed up: as §1
Assay [4] concerns Cavia porcellus. Put plainly: Inhibition of antigen-induced bronchoconstriction in guinea pigs 0.1 mg/kg intravenous dose. It is filed as functional. In short, it runs like this: as §1
Assay [5] concerns Cavia porcellus. The assay is described as follows: Inhibition of antigen-induced bronchoconstriction in guinea pigs at 1 mg/kg intravenous dose. It counts as functional. In short, it runs like this: as §1
Assay [6] has as its system Cavia porcellus. The assay is described as follows: Inhibition of antigen-induced bronchoconstriction in guinea pigs 3 mg/kg intravenous dose. It is filed as functional. Summed up: as §1
For the next assay, the target named is Phosphodiesterase 1 (Homo sapiens, UniProt P54750+Q01064+Q14123). The assay is described as follows: Inhibition of Phosphodiesterase 1 of guinea pig cardiac ventricle. It counts as protein assay, Cavia porcellus. The note with it: target entry is the homologue from another species. Summed up: (§2)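 PDE1, 2 and 3 came from guinea pig cardiac ventricle and PDE4 and 5 from lung, separated by Resource-Q anion exchange on a sodium acetate gradient at pH 6.5. Assays used 1.0 µM [3H]cAMP or [3H]cGMP in 50 mM Tris-HCl pH 8.0, 5 mM MgCl2 and 4 mM 2-mercaptoethanol, for 30 min at 30 °C. Substrate hydrolysis was kept at or below 20%. Triplicates were run at 3–4 inhibitor levels, and IC50 was read graphically.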

The target of a further assay is Phosphodiesterase 3 (Homo sapiens, UniProt Q14432+Q13370). Put plainly: In vitro inhibition of Phosphodiesterase 3 activity from guinea pig cardiac ventricle. It counts as protein assay, Cavia porcellus. As to conditions: target entry is the homologue from another species. In short, it runs like this: as §2
Assay [7] deals with T1, Phosphodiesterase 4 (Homo sapiens, UniProt P27815+Q08499+Q07343+Q08493). Put plainly: Displacement of [3H]- rolipram binding to guinea pig brain. It is filed as tissue-based, Cavia porcellus. The note with it: target entry is the homologue from another species.
Assay [8] addresses T1, Phosphodiesterase 4. Put plainly: In vitro inhibition of Phosphodiesterase 4 from guinea pig lung. It is filed as protein assay, Cavia porcellus. As to conditions: target entry is the homologue from another species.
Assay [9] has as its target T1, Phosphodiesterase 4. Put plainly: Emetic effect in ferrets at peroral 100 mg/kg dose. It counts as functional, organism-based. The arrangement: dose 100 mg/kg. The note with it: Mustela putorius furo; target entry is the homologue from another species.

For the molecule `COc1cc2cc(CO)c(CO)c(-c3ccnc(-n4c(=O)ccc5ccccc54)c3)c2cc1OC`, the figures for the ED50 in the assay listed under Cavia porcellus [1] and in the assay filed under Cavia porcellus [2] were 0.12 mg/kg and 0.4 mg/kg, respectively. Also, the Reduction was -11% in the assay on Cavia porcellus [3], 68% in the assay on Cavia porcellus [4], 86% in the assay on Cavia porcellus [5] and 90% in the assay with Cavia porcellus [6]. The half-inhibitory concentration (IC50) stood at 2000 nM on Phosphodiesterase 1, 330 nM at Phosphodiesterase 3 and 2.8 nM at Phosphodiesterase 4 [8]. Further, the Ki on Phosphodiesterase 4 [7] is recorded as 6.2 nM. The same molecule registered an Emesis (vomiting/tested) at Phosphodiesterase 4 [9] of 4.

The record behind these values is ChEMBL document CHEMBL1132611, “Novel, potent, and selective phosphodiesterase-4 inhibitors as antiasthmatic agents: synthesis and biological activities of a series of 1-pyridylnaphthalene derivatives” (J Med Chem, 1999).
